Measurements as given in ChEMBL document CHEMBL1143884, “Pyrimidine-based inhibitors of CaMKIIdelta” (Bioorg Med Chem Lett, 2008).

Legend:
[1] = molecular target: T1, Calcium/calmodulin-dependent protein kinase type II subunit delta (Homo sapiens, UniProt Q13557); assay: Inhibition of cloned CaMK2delta
Method in brief: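 Radiometric filter-binding assay. Recombinant CaMKIIδ in 50 mM PIPES pH 7, 0.2 mg/ml BSA, 1 mM DTT, preincubated with inhibitor. Reaction started with buffer containing MgCl2, ATP, CaCl2, calmodulin, [His5]Autocamtide-2 substrate and [γ-33P]ATP, run 3 min at RT. Stopped on P81 phosphocellulose filter, washed with 1% phosphoric acid, counted by scintillation.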

[2] = molecular target: T1, Calcium/calmodulin-dependent protein kinase type II subunit delta; assay: Inhibition of CaMK2delta-mediated vimentin phosphorylation in human HL2 cells at 5 uM after 1 hr by ELISA; format: cell-based
[3] = molecular target: T1, Calcium/calmodulin-dependent protein kinase type II subunit delta; assay: Inhibition of CaMK2delta-mediated vimentin phosphorylation in human HL2 cells after 1 hr by ELISA; format: cell-based
Method in brief: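 HL-2 cells preincubated 1 h at 37 °C with inhibitor at increasing concentrations, then CaMKII activated with ionomycin for 15 min at 37 °C. Cells lysed in ice-cold lysis buffer and frozen at −80 °C before read-out.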

T1 sequence (Q13557 whole entry): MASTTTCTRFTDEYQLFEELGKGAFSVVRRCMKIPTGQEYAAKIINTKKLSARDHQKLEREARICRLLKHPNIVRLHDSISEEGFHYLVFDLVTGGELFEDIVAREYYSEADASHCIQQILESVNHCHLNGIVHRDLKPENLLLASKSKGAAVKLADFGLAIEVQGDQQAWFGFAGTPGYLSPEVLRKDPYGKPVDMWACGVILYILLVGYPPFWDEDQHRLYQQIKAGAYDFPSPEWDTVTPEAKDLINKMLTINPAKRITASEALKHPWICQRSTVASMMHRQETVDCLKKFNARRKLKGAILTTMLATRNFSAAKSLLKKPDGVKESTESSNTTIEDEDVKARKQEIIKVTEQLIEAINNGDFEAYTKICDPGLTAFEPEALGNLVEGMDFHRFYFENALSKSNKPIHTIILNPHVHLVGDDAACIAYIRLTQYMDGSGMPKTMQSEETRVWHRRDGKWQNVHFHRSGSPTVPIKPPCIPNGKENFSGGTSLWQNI

Compound Clc1cccc(Nc2nccc(-c3cccc(N4CCCCC4)c3)n2)c1 has an IC50 [1] of 930 nM.
O=C(NO)c1ccc(-c2ccnc(Nc3ccccc3)n2)cc1 gave an inhibition [2] of 90% and an IC50 [1] of 290 nM.
C[C@H](Nc1cc(Nc2nccc(-c3ccc(-c4nnn[nH]4)cc3)n2)ccn1)c1ccccc1 showed an IC50 [1] of 2260 nM.
For Clc1cccc(Nc2nccc(-c3cccc(N4CCOCC4)c3)n2)c1, the IC50 [1] was 240 nM.
With O=C(O)c1ccc(-c2ccnc(Nc3ccccc3)n2)cc1 the inhibition [2] was 0% and the IC50 [1] was 64 nM.
Compound C[C@H](Nc1cc(Nc2nccc(-c3cccc(C(=O)O)c3)n2)ccn1)c1ccccc1 has an IC50 [1] of 13000 nM.
Work on C[C@H](Nc1cc(Nc2nccc(-c3ccc(N(C)C)cc3)n2)ccn1)c1ccccc1 yielded an IC50 [1] of 2220 nM.
With O=C(O)Cc1ccc(-c2ccnc(Nc3ccccc3)n2)cc1 the IC50 [1] was over 20000 nM.
CNC(=O)c1ccc(-c2ccnc(Nc3ccccc3)n2)cc1 was tested, and the IC50 [1] was over 20000 nM.
Clc1cccc(Nc2nccc(-c3cccc(N4CCNCC4)c3)n2)c1 showed an IC50 [1] of 9 nM and an IC50 [3] of 320 nM.
Nc1cc(Nc2nccc(-c3ccc(C(=O)O)cc3)n2)ccn1 was tested, and the IC50 [1] was 66 nM.
C[C@H](Nc1cc(Nc2nccc(-c3ccc(Cl)cc3)n2)ccn1)c1ccccc1 showed an IC50 [1] of 2870 nM.
For NCCNc1cccc(-c2ccnc(Nc3cccc(Cl)c3)n2)c1, the IC50 [1] was 12 nM and the IC50 [3] was 110 nM.
Compound COC(=O)c1ccc(-c2ccnc(Nc3ccnc(N[C@@H](C)c4ccccc4)c3)n2)cc1 has an IC50 [1] of 1690 nM.
O=C(O)c1ccc(-c2ccnc(Nc3cccc(Cl)c3)n2)cc1 gave an inhibition [2] of 0% and an IC50 [1] of 42 nM.
O=C(O)c1ccc(-c2ccnc(Nc3ccncc3)n2)cc1 showed an IC50 [1] of 390 nM.
For C[C@H](Nc1cc(Nc2nccc(-c3cccc(F)c3)n2)ccn1)c1ccccc1, the IC50 [1] was 1280 nM.
For c1ccc(Nc2nccc(-c3ccc(-c4nnn[nH]4)cc3)n2)cc1, the inhibition [2] was 0% and the IC50 [1] was 770 nM.
CNC(=O)c1ccc(-c2ccnc(Nc3ccnc(N[C@@H](C)c4ccccc4)c3)n2)cc1 was tested, and the IC50 [1] was 720 nM.
Nc1cccc(-c2ccnc(Nc3cccc(Cl)c3)n2)c1 gave an IC50 [1] of 660 nM.
COC(=O)c1ccc(-c2ccnc(Nc3ccccc3)n2)cc1 was tested, and the inhibition [2] was 0% and the IC50 [1] was over 20000 nM.
C[C@H](Nc1cc(Nc2nccc(-c3ccc(C(=O)NO)cc3)n2)ccn1)c1ccccc1 showed an IC50 [1] of 170 nM.
C[C@H](Nc1cc(Nc2nccc(-c3ccc(CC(=O)O)cc3)n2)ccn1)c1ccccc1 gave an IC50 [1] of 3420 nM.
C[C@H](Nc1cc(Nc2nccc(-c3cccc(-c4ccccc4)c3)n2)ccn1)c1ccccc1 was tested, and the IC50 [1] was 3140 nM.
C[C@H](Nc1cc(Nc2nccc(-c3ccc(C(=O)O)cc3)n2)ccn1)c1ccccc1 gave an IC50 [1] of 210 nM.
Cc1cccc(-c2ccnc(Nc3ccnc(N[C@@H](C)c4ccccc4)c3)n2)c1 showed an IC50 [1] of 920 nM.
